Source: ChEMBL document CHEMBL4811241, “Revisiting Pyrazolo[3,4-d]pyrimidine Nucleosides as Anti-Trypanosoma cruzi and Antileishmanial Agents” (J Med Chem, 2021)

What was measured:
[1] = Selectivity index, ratio of CC50 for human MRC-5 SV2 cells to IC50 for antitrypanosomal activity against nifurtimox-sensitive Trypanosoma cruzi Tulahuen CL2 infected in human MRC-5 SV2 cells; format: toxicity, cell-based; conditions: read-out: Ratio CC50/IC50
Procedure, shortened: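 Ratio of MRC-5SV2 CC50 (3-day resazurin assay) to IC50 against T. cruzi amastigotes in MRC-5SV2 cells (7-day CPRG assay).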

Trypanosoma cruzi [2] = assay: Antitrypanosomal activity against nifurtimox-sensitive Trypanosoma cruzi Tulahuen CL2 infected in Swiss mouse peritoneal macrophages assessed as inhibition of parasite growth measured after 7 days by spectrophotometric analysis; format: functional, organism-based; conditions: Tulahuen CL2, Peritoneal macrophage, 168 h
Trypanosoma cruzi [3] = assay: Antitrypanosomal activity against nifurtimox-sensitive Trypanosoma cruzi Tulahuen CL2 infected in Swiss mouse peritoneal macrophages assessed as inhibition of parasite growth measured after 7 days in presence of ABC transporter inhibitor, probenecid by spectrophotometric analysis; format: functional, organism-based; conditions: Tulahuen CL2, Peritoneal macrophage, 168 h
Procedure, shortened: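 Macrophage-hosted 7-day assay read with CPRG at 540 nm, with compound given together with an ABC transporter inhibitor: cyclosporine A 2 μM, probenecid 700 μM or verapamil 8 μM. IC50 from % reduction versus infected controls.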

Trypanosoma cruzi [4] = assay: Antitrypanosomal activity against intracellular amastigote form of Trypanosoma cruzi Y infected in Swiss Webster mouse cardiomyocytes assessed as inhibition of parasite growth incubated for 48 hrs by Giemsa staining based microscopic analysis; format: functional, organism-based; conditions: Cardiac muscle cell
Procedure, shortened: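 Primary 2D mouse embryo cardiac cell cultures, infected for 24 h, then washed and exposed for 48 h at 37 °C to a serial dilution. Cells fixed and stained with Giemsa; infected cells and parasites per infected cell scored in 200 host cells. Activity expressed from the inhibition index; two independent experiments run in duplicate.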

Trypanosoma cruzi [5] = assay: Antitrypanosomal activity against Trypanosoma cruzi strain Y bloodstream trypomastigotes infected in Swiss Webster mouse assessed as reduction in parasitemia at 2.5 mg/kg, po bid for 5 days treatment started at 6 days post-infection in presence of 10 mg/kg, po Benznidazole by light microscopic analysis; format: functional; conditions: 120 h, time 5 day
Procedure, shortened: (§1)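 Male Swiss Webster mice, 18–20 g, six per group; only mice with detectable parasitemia treated. Oral gavage for 5 consecutive days (6–10 dpi); test compound given b.i.d. in 10% Tween 80, benznidazole once daily, formulations freshly prepared. Parasitemia counted by light microscopy in 5 μL blood; mortality checked daily to 34 dpi.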

[6] = Toxicity in Swiss webster mouse infected with Trypanosoma cruzi Y trypomastigotes assessed as animal survival at 2.5 to 25 mg/kg, po bid for 5 days treatment started at 6 days post-infection and measured at 34 days post-infection; format: organism-based; conditions: in vivo, dose 2.5-25 mg/kg, time 29 day
Procedure, shortened: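 Male Swiss Webster mice (18−20 g, 4−5 weeks) were infected i.p. with 10⁴ Y-strain bloodstream trypomastigotes from a donor mouse. Only mice with detectable parasitemia were treated, in groups of six. Oral gavage was given on days 6–10 post-infection, b.i.d. or q.d. as listed, in 10% Tween 80 vehicle, freshly prepared. Infected vehicle controls were included. Mortality was checked daily to 34 dpi as cumulative percentage.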

Trypanosoma cruzi [7] = assay: Antitrypanosomal activity against Trypanosoma cruzi strain Y bloodstream trypomastigotes infected in Swiss Webster mouse assessed as reduction in parasitemia at 0.25 to 2.5 mg/kg, po bid for 5 days treatment started at 6 days post-infection by light microscopic analysis; format: functional; conditions: dose 0.25-2.5 mg/kg, time 5 day; procedure, shortened: as §1
CYP450 [8] = biological target: T1, CYP450 (Homo sapiens, UniProt P04798+P05177+P05181+P08684+P10632+P10635+P11509+P11712+P13584+P20813+P20815+P20853+P24462+P24903+P33260+P33261+P51589+P78329+P98187+Q02928+Q08477+Q16678+Q16696+Q5TCH4+Q6VVX0+Q7Z449+Q8TAV3+Q96SQ9+Q9HB55); assay: Metabolic stability of the compound in human liver microsomes S9 fraction assessed as CYP450-mediated metabolism by measuring parent compound remaining at 5 uM measured after 60 mins in presence of NADPH by UPLC-MS analysis; format: ADME, subcellular; conditions: read-out: Stabilty
Procedure, shortened: (§2)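 Compound at 5 μM with 0.5 mg/mL male mouse or pooled human liver microsomes in potassium phosphate buffer; reaction started with 1 mM NADPH. Samples taken at 0, 15, 30 and 60 min and quenched in cold acetonitrile with internal standard. Parent remaining quantified by UPLC-MS/MS in MRM mode and given as % of the 0 min value.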

CYP450 [9] = assay: Metabolic stability of the compound in mouse liver microsomes S9 fraction assessed as CYP450-mediated metabolism by measuring parent compound remaining at 5 uM measured after 30 mins in presence of NADPH by UPLC-MS analysis; format: ADME, subcellular; conditions: read-out: Stabilty; procedure, shortened: as §2
CYP450 [10] = biological target: T1, CYP450; assay: Metabolic stability of the compound in human liver microsomes S9 fraction assessed as CYP450-mediated metabolism by measuring parent compound remaining at 5 uM measured after 30 mins in presence of NADPH by UPLC-MS analysis; format: ADME, subcellular; conditions: read-out: Stabilty; procedure, shortened: as §2
Trypanosoma cruzi [11] = assay: Antitrypanosomal activity against nifurtimox-sensitive Trypanosoma cruzi Tulahuen CL2 infected in human MRC-5 SV2 cells assessed as inhibition of parasite growth measured after 7 days by spectrophotometric analysis; format: functional, organism-based; conditions: Tulahuen CL2, MRC-5 SV2, 168 h
CYP450 [12] = assay: Metabolic stability of the compound in mouse liver microsomes S9 fraction assessed as CYP450-mediated metabolism by measuring parent compound remaining at 5 uM measured after 15 mins in presence of NADPH by UPLC-MS analysis; format: ADME, subcellular; conditions: read-out: Stabilty; procedure, shortened: as §2
UGT = UGT (Homo sapiens, UniProt O60656+O75310+O75795+P06133+P0DTE4+P0DTE5+P16662+P19224+P22309+P22310+P35503+P35504+P36537+P54855+Q6UWM9+Q9BY64+Q9HAW7+Q9HAW8+Q9HAW9); assay: Metabolic stability of the compound in human liver microsomes S9 fraction assessed as UGT-mediated metabolism by measuring parent compound remaining at 5 uM measured after 15 mins in presence of UDPGA by UPLC-MS analysis; format: ADME, subcellular; conditions: read-out: Stabilty
Procedure, shortened: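 Compound at 5 μM with 0.5 mg/mL male mouse or pooled human liver microsomes; reaction started with 2 mM UDPGA. Sampled at 0, 15, 30 and 60 min and quenched in cold acetonitrile with internal standard. Parent remaining measured by UPLC-MS/MS (MRM) as % of the 0 min value.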

With `Nc1ncnc2c1c(-c1ccc(Cl)cc1)nn2[C@@H]1O[C@H](CO)[C@@H](O)[C@H]1O` the selectivity ratio [1] was > 197, the IC50 (Trypanosoma cruzi [2]) was > 64 µM and the IC50 (Trypanosoma cruzi [3]) was > 64 µM. The IC50 (Trypanosoma cruzi [4]) was 0.26 µM, the inhibition in vivo at 2.5 mg/kg (Trypanosoma cruzi [5]) was 71% and the survival at 696 h [6] was 83%. For the same compound, the “inhibition (INH)” value (Trypanosoma cruzi [7]) was 43%, the remaining at 1 h, 5 µM (CYP450 [8]) was 101% and the remaining at 0.5 h, 5 µM (CYP450 [9]) was 103%. For the same compound, the remaining at 0.5 h, 5 µM (CYP450 [10]) was 101%, the IC50 (Trypanosoma cruzi [11]) was 0.32 µM and the remaining at 0.25 h, 5 µM (CYP450 [12]) was 103%. For the same compound, the remaining at 0.25 h, 5 µM (UGT) was 100%.
